ABHD4 inh: ABHD4 inhibitors, primary screen, biochemical, fluorescence polarization, mouse. (Lyso)-N-acylphosphatidylethanolamine lipase (Mus musculus), Q8VD66. purified mABHD4, FP-Rh probe fluorescence polarization. inhibition, % at 8.92 µM. 370,000 tested, 0.54% active;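 active = inhibition exceeding the mean over every tested compound plus 3 SD, cut at about 30% in these data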
Target sequence (Q8VD66 whole entry, looked up): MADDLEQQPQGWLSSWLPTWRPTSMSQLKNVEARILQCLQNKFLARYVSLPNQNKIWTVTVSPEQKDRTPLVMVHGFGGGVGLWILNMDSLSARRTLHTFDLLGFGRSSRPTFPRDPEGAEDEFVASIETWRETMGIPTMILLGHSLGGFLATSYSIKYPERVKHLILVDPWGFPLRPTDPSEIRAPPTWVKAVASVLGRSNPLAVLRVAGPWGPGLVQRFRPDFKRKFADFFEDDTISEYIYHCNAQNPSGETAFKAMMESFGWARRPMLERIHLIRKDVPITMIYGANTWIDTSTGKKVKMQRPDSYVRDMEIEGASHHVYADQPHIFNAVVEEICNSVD
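Assay system: Wild-type mouse ABHD4 protein | Medium: HEPES pH 7.0 buffer, 150 mM NaCl, 0.01% Pluronic F-127 | Incubation: Enzyme–compound pre-incubation 45 min, then probe 60 min, both 25 °C | Technique: Fluorescence polarization with parallel and perpendicular emission, 525/598 nm | Evaluation: % inhibition of FP-Rh probe binding versus controls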
SIAE primary: human SIAE inhibitors, primary screen, biochemical, fluorescence polarization, FP-Rh probe, 1536-well HTS. SIAE FP-Rh probe binding. 370,000 tested, 0.69% active. Sialate O-acetylesterase (Homo sapiens), Q9HAT2. AID 1053197, 2014. inhibition, % at 9.66 µM;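 active = inhibition above a cutoff: mean of compounds within the control limits plus 3 SD of those, cut at about 17% in these data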
PRMT1 inh: PRMT1 methyltransferase inhibitors, primary screen, biochemical, fluorescence polarization. Protein arginine N-methyltransferase 1 (Homo sapiens), Q99873. recombinant PRMT1, activity-based probe fluorescence polarization. inhibition, % at 2.79 µM. 370,000 tested, 1.3% active. AID 652257, 2013;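 active = inhibition above about 21% made by adding two undisclosed values, limit read from the data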
ATG4B inh: ATG4B protease inhibitors, primary screen, biochemical, fluorescence, uHTS | Cysteine protease ATG4B (Homo sapiens), Q9Y4P1 | ATG4B cleavage of LC3-PLA2, NBD-HPC fluorescence, 1 h | inhibition, % at 8.33 µM | 340,000 tested, 0.51% active; in the data active = inhibition above about 40%
TCR CD3 inh: inhibitors of human TCR-CD3 interaction, primary screen, biochemical, fluorescence, TAMRA-labeled TCR probe | inhibition, % at 9.4 µM | T-cell receptor (TCR) | AID 651800, 2012 | 360,000 tested, 0.37% active;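 also: recombinant mutant TCR 2C K166C tagged with TAMRA read by polarization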
HTRA1 inh: HTRA1 serine protease inhibitors, primary screen, biochemical, fluorescence polarization, HTS. inhibition, % at 5.96 µM. 340,000 tested, 0.5% active. recombinant HTRA1, FP-rhodamine activity-based probe; in the data active = inhibition above about 36%
HTRA1 inh conf: HTRA1 protease inhibitors, retest, confirmation, biochemical, fluorescence polarization | shares compounds with HTRA1 inh | recombinant HTRA1, FP-rhodamine activity-based probe | inhibition, % at 5.96 µM | 1,600 tested, 66% active;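 active = mean inhibition over three repeats above a set limit taken from the earlier primary screen, cut at about 37% in these data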;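 also: inhibitors block probe binding so polarization drops and inhibition rises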
BSA probe FL: compounds interfering with TAMRA-BSA probe, counter-screen for TCR-CD3 interaction inhibitor project, biochemical, fluorescence, TAMRA-labeled BSA; shares compounds with TCR CD3 inh; TAMRA-labeled BSA probe fluorescence counterscreen; inhibition, % at 9.4 µM; 1,200 tested, 10% active; AID 652035, 2013; in the data active = inhibition above about 23%
TCR-CD3 inh conf: TCR-CD3 interaction inhibitors, retest, confirmation, biochemical, fluorescence, TAMRA-labeled TCR probe; TAMRA-labeled TCR probe fluorescence binding assay; shares compounds with TCR CD3 inh; inhibition, % at 9.4 µM; 1,200 tested, 48% active
PRMT1 inh conf: PRMT1 methyltransferase inhibitors, confirmation, biochemical, fluorescence polarization, triplicate | inhibition, % at 2.79 µM | shares compounds with PRMT1 inh | 3,300 tested, 42% active | AID 687036, 2013 | recombinant His-PRMT1, activity-based probe fluorescence polarization;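 active = mean inhibition across replicates above the hit cutoff derived for the earlier primary screen, cut at about 22% in these data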
mABHD4 conf: ABHD4 inhibitors, retest, confirmation, biochemical, fluorescence polarization, mouse; shares compounds with ABHD4 inh; purified mABHD4, FP-Rh probe fluorescence polarization; inhibition, % at 8.92 µM; 1,800 tested, 55% active; AID 720658, 2013;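 active = mean inhibition across replicates above the hit cutoff set in the primary screen, cut at about 30% in these data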
SIAE inh conf: human SIAE inhibitors, retest, confirmation, biochemical, fluorescence polarization, FP-Rh probe, triplicate; 2,300 tested, 13% active; shares compounds with SIAE primary; SIAE FP-Rh activity-based probe; inhibition, % at 9.66 µM;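 active = mean inhibition of the replicates above the hit cutoff set in the primary screen, cut at about 17% in these data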;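 also: inhibitors lower polarization as more probe stays unbound to SIAE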
Hits are given with their value; . = inactive; / = no result shown. Sampled rows, rich in hits. Any-hit rate of the full collection: about 2.9%. Rule as the data show it, unless noted: active = inhibition above about 19%; inactive = the rest.

SMILES	ABHD4 inh	SIAE primary	PRMT1 inh	ATG4B inh	TCR CD3 inh	HTRA1 inh	HTRA1 inh conf	mABHD4 conf	SIAE inh conf	others
Oc1ccc(N=Nc2ccccc2-c2nn[nH]n2)c(O)c1	68	.	.	.	.	42	67	71	/
O=C(N/N=C/c1cc(Br)cc([N+](=O)[O-])c1O)c1ccc(NC(=O)c2ccc(F)cc2)cc1	.	52.7	.	.	58.3	50.8	53.2	/	.	BSA probe FL=.;TCR-CD3 inh conf=50.8
Oc1ccc(Cl)cc1CNc1cccc2cccnc12	36.2	20.1	.	.	.	49.0	.	.	.
O=C(N/N=C/c1c(O)ccc2ccccc12)c1cccc(C(F)(F)F)c1	.	25.1	.	.	.	56.7	58.3	/	.
COc1ccc(CCNC(=O)CCCn2c(=O)c3cccn3c3cccnc32)c(OC)c1OC	.	.	.	.	.	.	/	/	/
O=[N+]([O-])c1ccccc1NC(=S)N/N=C/c1ccc(O)c(O)c1	51	.	.	.	20	80	73	36	/	BSA probe FL=.;TCR-CD3 inh conf=20
O=C(CCl)N1c2ccccc2Oc2ccc3ccccc3c21	62.4	22.0	60.3	.	22.3	80.2	.	.	.	PRMT1 inh conf=40.2
COC(=O)[C@H](CC(C)C)N1Cc2nnn(Cc3ccccc3)c2-c2cc(F)ccc2S1(=O)=O	.	.	.	/	/	/	/	/	/
C#CCn1c(=NC(=O)c2ccc(S(=O)(=O)N3CCc4ccccc4C3)cc2)sc2cc(S(N)(=O)=O)ccc21	/	/	/	.	/	.	/	/	/
O=C(NCCc1c[nH]c2ccccc12)c1ccc2c(c1)ncn2C1CCCCC1	.	.	.	/	/	/	/	/	/
COc1cc(-c2nc(-c3ccccc3)c(-c3cccs3)[nH]2)cc(OC)c1O	35.0	19.9	.	.	.	42.6	.	44.0	.
O=C(c1ccccc1)c1ccc2nc(-c3ccco3)c(-c3ccco3)nc2c1	43.7	25.0	34.1	.	.	45.4	191.0	.	.
CCCCCc1ccc(-c2n[nH]c(=O)c3ccccc23)cc1	.	.	.	/	/	/	/	/	/
O=C(CC(C(=O)O)c1ccc(F)cc1)c1ccc(Cl)cc1 (centres undefined)	.	.	.	.	.	.	/	/	/
C/C(=N\NC(=O)c1cc2ccccc2cc1O)c1cc2ccccc2o1	.	17.2	.	.	.	36.4	.	/	.
Brc1ccc2nc(-c3ccc(CN4CCC(c5nc6ccccc6[nH]5)CC4)cc3)c(-c3ccccc3)nc2c1	.	.	.	/	.	/	/	/	/
CC1=NN(C(=O)c2ccccc2C)C(O)(c2ccc(Cl)cc2)C1 (centres undefined)	.	.	.	.	.	.	/	/	/
O=C1NCCCc2c1oc1cc(Br)c(O)c(Br)c21	.	.	.	.	.	.	/	/	/
CCN(CC)C(=O)CC[C@@H]1CC[C@]2(CCCN(C(=O)c3ccccc3)C2)O1	.	.	.	/	/	/	/	/	/
Cc1cc(=O)[nH]c(N=N/C(=N/Nc2ccc(O)cc2)c2ccccc2)n1	.	.	.	.	.	.	/	/	/
C/C(=C\C(=O)c1cccnc1)Nc1ccc(O)cc1	72.4	26.3	.	.	89.5	63.5	.	.	.	BSA probe FL=.;TCR-CD3 inh conf=.
O=C(N/N=C/c1ccc(Sc2ccccn2)o1)c1cc2ccccc2cc1O	/	/	/	.	/	59.8	48.8	/	/
C[C@@H]1Cc2cc(O)c(O)c(O)c2C(=O)O1	.	.	.	/	/	/	/	/	/
CCOc1cccc(CNc2ccc(O)cc2)c1OCc1ccccc1Cl	55	30	.	.	24	52	.	31	.	BSA probe FL=.;TCR-CD3 inh conf=.
Cc1ccc(CNC(=O)OC(C)(C)C)c(/C=C/S(=O)(=O)NCc2ccc(F)cc2)c1	.	.	.	/	/	/	/	/	/
SMILES	ABHD4 inh	SIAE primary	PRMT1 inh	ATG4B inh	TCR CD3 inh	HTRA1 inh	HTRA1 inh conf	mABHD4 conf	SIAE inh conf	others
O=C(CCl)NC1CCCCN(Cc2ccc(OC(F)(F)F)cc2)C1=O (centres undefined)	.	.	.	/	/	/	/	/	/
O=C(Nc1ccc2c(c1)OCO2)NC1CCCCN(Cc2cccc(Cl)c2)C1=O (centres undefined)	.	.	.	/	/	/	/	/	/
CCS(=O)(=O)c1ccc(OC)c(N=Nc2ccc(O)c3ncccc23)c1	.	.	.	.	.	45	.	/	/
O=C(NCc1ccccc1F)C1CCC(CNS(=O)(=O)c2cccc3cccnc23)CC1 (centres undefined)	.	.	.	/	/	/	/	/	/
CC(C)(C)N(Cc1cn(Cc2ccccc2)nn1)S(=O)(=O)c1ccc(N2CCCCC2)cc1Br	.	.	.	/	/	/	/	/	/
Clc1cccc(C2Nc3cccc4cccc(c34)N2)c1Cl	.	.	.	.	.	58.1	.	/	/
CCNc1ccc(Br)cc(C(=O)/C=C/c2ccc(Cl)cc2Cl)c1=O	35.2	17.3	27.0	.	.	64.0	58.6	31.0	.
COc1ccccc1NC(=O)OCCN1CCCC12CCC(c1ccccc1)CC2 (centres undefined)	.	.	.	/	/	/	/	/	/
COc1ccccc1/C=C1\SC(=S)N(CCC(=O)Nc2ccc(C(=O)O)c(O)c2)C1=O	.	.	.	.	.	.	/	/	/
CCCCCCCCCCOC(=O)Cn1c(COc2cccc(C)c2)[n+](C)c2ccccc21	32	.	.	.	.	38	.	38	/
